Measured values: ChEMBL document CHEMBL3352597, “Heck products of parthenolide and melampomagnolide-B as anticancer modulators that modify cell cycle progression” (Eur J Med Chem, 2014)
The source made the active and inactive calls. The calls are words filed in the database; no cut-off is given here.

Experiments:
Format in all cases: functional
[1] = Anticancer activity against human NCI-ADR-RES cells
Summary of the method: (§1)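 NCI 60 human cancer cell line panel, multiple-dose testing at five concentrations (10^-4, 10^-5, 10^-6, 10^-7 and 10^-8 M). Dose-response curves plot cytotoxic effect against log10 of drug concentration for each cell line. GI50 is the molar concentration giving 50% growth inhibition; LC50 is the concentration killing 50% of cells.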

CAKI-1 = experiment: Anticancer activity against human CAKI-1 cells; summary of the method: as §1
HOP-62 = experiment: Anticancer activity against human HOP62 cells; summary of the method: as §1
[2] = Anticancer activity against human HCT116 cells; summary of the method: as §1
SNB-19 = experiment: Anticancer activity against human SNB19 cells; summary of the method: as §1
786-0 = experiment: Anticancer activity against human 786-0 cells; summary of the method: as §1
T47D = experiment: Anticancer activity against human T47D cells
Summary of the method: (§2)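 NCI 60 human tumour cell line screen. A single-concentration pre-screen was run at 10^-5 M. Compounds selected from it were then tested at five concentrations, 10^-4 to 10^-8 M. Dose-response curves plotted cytotoxic effect against log10 of the drug concentration for each cell line. GI50 is the molar concentration giving 50% growth inhibition, and LC50 the concentration killing 50% of cells.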

SK-MEL-5 = experiment: Anticancer activity against human SK-MEL-5 cells; summary of the method: as §1
[3] = Anticancer activity against human PC3 cells; summary of the method: as §1
MDA-MB-231 = experiment: Anticancer activity against human MDA-MB-231 cells; summary of the method: as §1
NCI-H522 = experiment: Anticancer activity against human NCI-H522 cells; summary of the method: as §1
HT-29 = experiment: Anticancer activity against human HT-29 cells; summary of the method: as §1
SF-268 = experiment: Anticancer activity against human SF268 cells; summary of the method: as §1
K562 = experiment: Anticancer activity against human K562 cells; summary of the method: as §1
UACC-62 = experiment: Anticancer activity against human UACC62 cells; summary of the method: as §2
ACHN = experiment: Anticancer activity against human ACHN cells; summary of the method: as §1
NCI-H322M = experiment: Anticancer activity against human NCI-H322M cells after 48 hrs; summary of the method: as §1
[4] = Anticancer activity against human SKOV3 cells; summary of the method: as §1
HCC 2998 = experiment: Anticancer activity against human HCC2998 cells; summary of the method: as §1
[5] = Anticancer activity against human OVCAR8 cells; summary of the method: as §1
[6] = Anticancer activity against human Hs 578T cells; summary of the method: as §1
[7] = Anticancer activity against human OVCAR4 cells; summary of the method: as §1
[8] = Anticancer activity against human MOLT4 cells; summary of the method: as §1
SK-MEL-28 = experiment: Anticancer activity against human SK-MEL-28 cells; summary of the method: as §1
HL-60(TB) = experiment: Anticancer activity against human HL-60(TB) cells; summary of the method: as §1
TK-10 = experiment: Anticancer activity against human TK10 cells; summary of the method: as §2
KM12 = experiment: Anticancer activity against human KM12 cells; summary of the method: as §1
SR = experiment: Anticancer activity against human SR cells; summary of the method: as §2
[9] = Anticancer activity against human COLO205 cells; summary of the method: as §1
[10] = Anticancer activity against human OVCAR3 cells; summary of the method: as §1
MCF7 = experiment: Anticancer activity against human MCF7 cells; summary of the method: as §1
A549 = experiment: Anticancer activity against human A549 cells; summary of the method: as §1
MDA-MB-435 = experiment: Anticancer activity against human MDA-MB-435 cells; summary of the method: as §1
M14 = experiment: Anticancer activity against human M14 cells; summary of the method: as §1
[11] = Anticancer activity against human HCT15 cells; summary of the method: as §1
CCRF-CEM = experiment: Anticancer activity against human CCRF-CEM cells; summary of the method: as §1
SW-620 = experiment: Anticancer activity against human SW620 cells; summary of the method: as §2
U-251 = experiment: Anticancer activity against human U251 cells; summary of the method: as §2
[12] = Anticancer activity against human UO31 cells; summary of the method: as §2
Malme-3M = experiment: Anticancer activity against human MALME-3M cells; summary of the method: as §1
IGROV-1 = experiment: Anticancer activity against human IGROV1 cells; summary of the method: as §1
NCI-H226 = experiment: Anticancer activity against human NCI-H226 cells; summary of the method: as §1
A498 = experiment: Anticancer activity against human A498 cells; summary of the method: as §1
SNB-75 = experiment: Anticancer activity against human SNB75 cells; summary of the method: as §2
NCI-H460 = experiment: Anticancer activity against human NCI-H460 cells; summary of the method: as §1
[13] = Anticancer activity against human UACC257 cells; summary of the method: as §2
[14] = Anticancer activity against human OVCAR5 cells; summary of the method: as §1
RXF 393 = experiment: Anticancer activity against human RXF393 cells; summary of the method: as §1
SK-MEL-2 = experiment: Anticancer activity against human SK-MEL-2 cells; summary of the method: as §1
[15] = Anticancer activity against human LOXIMVI cells; settings: LOX IMVI; summary of the method: as §1
[16] = Anticancer activity against human BT549 cells; summary of the method: as §1
MDA-MB-468 = experiment: Anticancer activity against human MDA-MB-468 cells; summary of the method: as §1
NCI-H23 = experiment: Anticancer activity against human NCI-H23 cells; summary of the method: as §1
DU-145 = experiment: Anticancer activity against human DU145 cells after 48 hrs; settings: DU-145, 48 h; summary of the method: as §1
[17] = Anticancer activity against human SF295 cells; summary of the method: as §1
[18] = Anticancer activity against human SF539 cells; summary of the method: as §1
SN12C = experiment: Anticancer activity against human SN12C cells; summary of the method: as §1
[19] = Anticancer activity against human RPMI8226 cells; summary of the method: as §1
[20] = read-out: LC50 (the source's name)

SMILES: C/C1=C\CC[C@@]2(C)O[C@@H]2[C@H]2OC(=O)C(Cn3ccnc3I)[C@@H]2CC1 (stereo partly specified)
- GI50 [1]: 31.2 µM
- CC50 [1, 20]: > 100 µM
- GI50 (CAKI-1): 6.61 µM
- CC50 (CAKI-1; [20]): 49.5 µM
- GI50 (HOP-62): 47.4 µM
- CC50 (HOP-62; [20]): > 100 µM
- GI50 ([2]; HCT-116): 11.8 µM
- CC50 ([2]; HCT-116, read-out: LC50 (the source's name)): 49 µM
- GI50 (SNB-19): > 100 µM
- CC50 (SNB-19; [20]): > 100 µM
- GI50 (786-0): 14.3 µM
- CC50 (786-0; [20]): 53 µM
- GI50 (T47D): 9.88 µM
- CC50 (T47D; [20]): 54.3 µM
- GI50 (SK-MEL-5): 18.5 µM
- LC50 (SK-MEL-5): 95.6 µM
- GI50 ([3]; PC-3): 23.1 µM
- CC50 ([3]; PC-3, read-out: LC50 (the source's name)): 100 µM
- GI50 (MDA-MB-231): 16.4 µM
- LC50 (concentration killing 50% of cells) (MDA-MB-231): 59.6 µM
- GI50 (NCI-H522): 1710 nM
- CC50 (NCI-H522; [20]): 6.34 µM
- GI50 (HT-29): 17.6 µM
- CC50 (HT-29; [20]): 61.5 µM
- GI50 (SF-268): 23 µM
- CC50 (SF-268; [20]): > 100 µM
- GI50 (K562): 7.36 µM
- CC50 (K562; [20]): 90 µM
- GI50 (UACC-62): inactive
- LC50 (UACC-62): inactive
- GI50 (ACHN): 10.5 µM
- CC50 (ACHN; [20]): 47.4 µM
- GI50 (NCI-H322M): 61.3 µM
- CC50 (NCI-H322M; [20]): > 100 µM
- GI50 ([4]; SK-OV-3): 47.3 µM
- CC50 ([4]; SK-OV-3, read-out: LC50 (the source's name)): > 100 µM
- GI50 (HCC 2998): inactive
- LC50 (HCC 2998): inactive
- GI50 ([5]; OVCAR-8): 16.6 µM
- CC50 ([5]; OVCAR-8, read-out: LC50 (the source's name)): 59.9 µM
- GI50 [6]: 21.3 µM
- CC50 [6, 20]: > 100 µM
- GI50 ([7]; OVCAR-4): 13.2 µM
- CC50 ([7]; OVCAR-4, read-out: LC50 (the source's name)): 60 µM
- GI50 ([8]; MOLT-4): 19.6 µM
- CC50 ([8]; MOLT-4, read-out: LC50 (the source's name)): 97.9 µM
- GI50 (SK-MEL-28): 16.1 µM
- CC50 (SK-MEL-28; [20]): 73 µM
- GI50 (HL-60(TB)): 6.9 µM
- CC50 (HL-60(TB); [20]): 77.5 µM
- GI50 (TK-10): inactive
- LC50 (TK-10): inactive
- GI50 (KM12): 43.2 µM
- CC50 (KM12; [20]): > 100 µM
- GI50 (SR): 13.6 µM
- CC50 (SR; [20]): > 100 µM
- GI50 ([9]; COLO 205): 14.5 µM
- CC50 ([9]; COLO 205, read-out: LC50 (the source's name)): 58.8 µM
- GI50 ([10]; OVCAR-3): 6.85 µM
- CC50 ([10]; OVCAR-3, read-out: LC50 (the source's name)): 50.8 µM
- GI50 (MCF7): 9.79 µM
- CC50 (MCF7; [20]): > 100 µM
- GI50 (A549): 19.8 µM
- CC50 (A549; [20]): > 100 µM
- GI50 (MDA-MB-435): 13.8 µM
- CC50 (MDA-MB-435; [20]): 59.5 µM
- GI50 (M14): 16.5 µM
- CC50 (M14; [20]): 65.6 µM
- GI50 ([11]; HCT-15): 10.7 µM
- CC50 ([11]; HCT-15, read-out: LC50 (the source's name)): 55.6 µM
- GI50 (CCRF-CEM): 6.13 µM
- CC50 (CCRF-CEM; [20]): 79.6 µM
- GI50 (SW-620): 11.4 µM
- CC50 (SW-620; [20]): 62.8 µM
- GI50 (U-251): 36.7 µM
- CC50 (U-251; [20]): > 100 µM
- GI50 ([12]; UO-31): 10.8 µM
- CC50 ([12]; UO-31, read-out: LC50 (the source's name)): 50 µM
- GI50 (Malme-3M): 10.9 µM
- CC50 (Malme-3M; [20]): 62.7 µM
- GI50 (IGROV-1): 20 µM
- CC50 (IGROV-1; [20]): 75.6 µM
- GI50 (NCI-H226): 15.4 µM
- CC50 (NCI-H226; [20]): 62.3 µM
- GI50 (A498): 45.2 µM
- CC50 (A498; [20]): > 100 µM
- GI50 (SNB-75): 19.3 µM
- CC50 (SNB-75; [20]): > 100 µM
- GI50 (NCI-H460): 30.1 µM
- CC50 (NCI-H460; [20]): > 100 µM
- GI50 ([13]; UACC-257): 12 µM
- CC50 ([13]; UACC-257, read-out: LC50 (the source's name)): 53.9 µM
- GI50 ([14]; OVCAR-5): 13.7 µM
- CC50 ([14]; OVCAR-5, read-out: LC50 (the source's name)): 52.5 µM
- GI50 (RXF 393): inactive
- LC50 (RXF 393): inactive
- GI50 (SK-MEL-2): 18.6 µM
- CC50 (SK-MEL-2; [20]): 66.1 µM
- GI50 [15]: 14.9 µM
- CC50 [15, 20]: 60.9 µM
- GI50 ([16]; BT-549): 15.9 µM
- CC50 ([16]; BT-549, read-out: LC50 (the source's name)): 55.3 µM
- GI50 (MDA-MB-468): 11.1 µM
- LC50 (concentration killing 50% of cells) (MDA-MB-468): 60.4 µM
- GI50 (NCI-H23): 23.7 µM
- CC50 (NCI-H23; [20]): > 100 µM
- GI50 (DU-145): 18.8 µM
- CC50 (DU-145; [20]): 68.3 µM
- GI50 ([17]; SF-295): 32.1 µM
- CC50 ([17]; SF-295, read-out: LC50 (the source's name)): > 100 µM
- GI50 ([18]; SF-539): 16.7 µM
- CC50 ([18]; SF-539, read-out: LC50 (the source's name)): 60.8 µM
- GI50 (SN12C): 17.7 µM
- CC50 (SN12C; [20]): 84.1 µM
- GI50 ([19]; RPMI-8226): 17 µM
- CC50 ([19]; RPMI-8226, read-out: LC50 (the source's name)): > 100 µM
